Assay outcomes deposited in PubChem BioAssay by several laboratories.
This is a sample that favours compounds with a hit; in the whole collection about 2.8% have one here.
NPY Y2 blocker: blocks the human neuropeptide Y Y2 receptor; P49146; NPY-Y2 expressing cells, antagonist mode; inhibition, % at 2.7 µM; 140,000 tested, 0.99% active; in the data active = inhibition above about 17%;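 note: 0% = vehicle with agonist challenge and 100% = reference antagonist with challenge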
Target sequence (P49146 whole entry, looked up): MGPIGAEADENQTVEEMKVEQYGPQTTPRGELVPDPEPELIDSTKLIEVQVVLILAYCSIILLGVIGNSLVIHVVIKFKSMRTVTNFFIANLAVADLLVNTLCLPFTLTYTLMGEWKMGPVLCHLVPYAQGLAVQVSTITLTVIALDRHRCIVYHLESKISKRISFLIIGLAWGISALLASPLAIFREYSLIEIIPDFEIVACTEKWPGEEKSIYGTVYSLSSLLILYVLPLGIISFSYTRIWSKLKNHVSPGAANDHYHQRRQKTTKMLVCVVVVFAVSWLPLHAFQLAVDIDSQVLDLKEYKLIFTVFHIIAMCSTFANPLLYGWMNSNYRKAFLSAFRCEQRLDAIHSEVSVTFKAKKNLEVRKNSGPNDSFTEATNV
NPY2 pot ag: human NPY-Y2 potentiation or agonism, primary screen | 220,000 tested, 0.45% active | cells expressing NPY-Y2, potentiator/agonist read-out | activation, % at 3.6 µM; in the data active = activation above about 27%;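 note: cells stimulated with NPY near EC25 plus isoproterenol at EC100; 0% = vehicle plus submaximal agonist and 100% = vehicle plus saturating agonist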
NPY-Y1 PAM-ag: potentiators or agonists of human neuropeptide Y receptor Y1; NPY-Y1 expressing cells, potentiator/agonist activation; activation, % at 3.6 µM; 220,000 tested, 0.37% active; AID 1304; P25929; in the data active = activation above about 33%, passing the limit was not always enough;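 note: cells stimulated with NPY at EC10 then isoproterenol at EC100; 0% = low agonist plus stimulus and 100% = saturating agonist plus stimulus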
EP2 mod: modulators of human EP2 prostaglandin E2 receptor | EP2-expressing cells, cAMP HTRF FRET, PGE2 co-stimulation | P43116 | induction, % at 25 µM | 260,000 tested, 0.83% active;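 active = compounds whose cAMP rise, as percent of the full-agonist control response, exceeds 60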;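 note: rat C6 glioma line stably carrying human EP2 under a CMV promoter; the protocol text gives 20 µM as final concentration; 100% = response of wells given 1 µM PGE2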
Target sequence (P43116 whole entry, looked up): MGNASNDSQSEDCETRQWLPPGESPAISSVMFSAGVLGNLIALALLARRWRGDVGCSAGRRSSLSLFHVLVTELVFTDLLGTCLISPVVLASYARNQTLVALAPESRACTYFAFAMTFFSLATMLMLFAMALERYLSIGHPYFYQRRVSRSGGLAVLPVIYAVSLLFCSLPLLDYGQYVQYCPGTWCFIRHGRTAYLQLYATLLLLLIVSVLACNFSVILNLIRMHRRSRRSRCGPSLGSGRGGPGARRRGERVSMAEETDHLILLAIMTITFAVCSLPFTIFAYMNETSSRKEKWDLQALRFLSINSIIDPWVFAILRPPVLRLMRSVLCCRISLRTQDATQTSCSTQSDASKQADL
PGE2 EP2 inh: EP2 receptor (human) inhibition; P43116; C6 glioma cells expressing human EP2, cAMP TR-FRET; cells stimulated with saturating PGE2; inhibition, % at 25 µM; 260,000 tested, 0.52% active; AID 1422;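 active = percent inhibition above 40 after rounding to a whole number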;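 note: rat C6 glioma host cells with rolipram phosphodiesterase inhibitor present; the protocol text gives 20 µM as final concentration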
NPY Y1 blocker: blocks the human neuropeptide Y Y1 receptor | HEK293-CNG Y1 cells, membrane potential fluorescence; NPY at EC95, then isoproterenol | inhibition, % at 3.6 µM | AID 1040 | 200,000 tested, 1% active;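 active = inhibition above the campaign mean inhibition of all tested compounds plus 3 SD, cut at about 20% in these data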;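 note: 0% = DMSO wells given NPY plus isoproterenol and 100% = isoproterenol alone without NPY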
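Material: HEK293 Y1/CNG channel cell line | Also added: NPY (25 nM), isoproterenol (1 µM), Ro 20-1724 (25 µM) | Compound: One concentration, 3.6 µM, in 0.4% DMSO | Schedule: 3 h dye uptake, 1 h room-temperature compound, 45 min post-isoproterenol | Signal: Membrane-potential fluorescent dye readout | Read-out: % inhibition of NPY effect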
The depositor's hits bear a star; nt = no result shown; ! = a repeat was not active.

SMILES	NPY Y2 blocker	NPY2 pot ag	NPY-Y1 PAM-ag	EP2 mod	PGE2 EP2 inh	NPY Y1 blocker
CCOC(=O)C1CCN(C(c2cc3cc(C)cc(C)c3[nH]c2=O)c2nnnn2C(C)(C)C)CC1 (configuration not stated)	nt	nt	nt	6.7	11.5	nt
O=C1N(c2ccccc2)C2CS(=O)(=O)CC2N1c1ccc(Br)cc1 (configuration not stated)	0.3	9.4	-4.9	-6.2	10.4	4.7
CC1CCCCN1C(=O)CSc1nnc2n(CC(=O)N3C(C)CCCC3C)c3ccccc3n12 (configuration not stated)	nt	nt	nt	-20.4	8.5	nt
CN1CCCC[C@@H]1CCN1c2ccccc2Sc2ccc(S(C)=O)cc21 (some centres not stated)	nt	nt	nt	13.2	44.5*	nt
COc1cccc(-n2sc3c(c2=S)-c2cc(OC)ccc2NC3(C)C)c1	-2.8	39.2*	49.3*	17.9	9.3	-5.0
O=S(=O)(NCc1ccc2c(c1)OCO2)c1ccc2oc3ccccc3c2c1	19.3*	-34.9	-67.2	nt	3.4	21.2*
CN(C1=C(N2CCCCC2)C(=O)c2ccccc2C1=O)c1ccccc1	-14.1	36.6*	43.9*	63.5*	7.2	-5.1
Oc1nc(Nc2ccccc2)sc1/C=C1\C=Nc2ccccc21	nt	-14.9	11.7	-64.2	71.9*	nt
Cc1ccc2nc(-c3ccc(NS(C)(=O)=O)cc3)cc(-c3ccccc3)c2c1	-0.6	-18.1	-20.5	45.7	6.6	-3.5
CCc1nn(CC(=O)NCCOC)c(=O)c2cc3sc(C)cc3n12	nt	nt	nt	-21.8	nt	nt
C#CCCN1CCN(Cc2c(C)n(CC(=O)N3CCOCC3)c3ccccc23)CC1	nt	nt	nt	-0.8	2.2	nt
CCOC(=O)c1c(NC(=S)Nc2ccccc2)sc2c1CCCCC2	-1.8	0.9	7.0	19.0	52.4*	-6.5
Cc1cccc(C)c1NC(=O)C[N+](C)(C)CC(O)COc1cccc2ccccc12 (configuration not stated)	nt	66.2*	97.9*	5.4	7.0	-10.1
O=C(C[n+]1ccc2ccccc2c1)c1ccc2ccc3ccccc3c2c1	nt	nt	nt	24.5	59.1*	nt
CN1CCC[C@H]1c1cccnc1.O=C(O)c1ccccc1O.O=C([OH2+])c1ccccc1O.O=C([OH2+])c1ccccc1O.O=C([OH2+])c1ccccc1O.[Cu]	nt	nt	nt	9.4	40.3*	nt
Cc1cccc2sc(N(CCCN(C)C)C(=O)COc3ccc(Cl)cc3)nc12	nt	-15.4	-41.5	-72.0	3.5	4.2
Cc1ccc(/C=N/Nc2cc(C)nc(N3CCOCC3)n2)cc1	nt	-14.8	-13.5	-19.2	10.3	nt
COc1cccc(N=C2SC(C(=O)Nc3ccccc3F)CC(=O)N2C)c1 (configuration not stated)	1.4	-14.2	-27.8	-18.7	162.7*	-1.1
COc1ccc(Cc2nc(C(=O)Nc3ccc(Cl)cc3)cs2)cc1	19.1*	-29.3	-32.3	-47.6	11.7	24.0*
O=C(NCc1ccc2c(c1)OCO2)c1cc(-c2ccccc2)on1	7.9	4.5	-35.7	-45.4	7.7	-0.2
Cc1ccc(C)c(OCC(=O)Nc2nonc2NC(=O)COc2cc(C)ccc2C)c1	20.7*	-8.4	-72.1	15.3	4.8	23.6*
Cn1c(=S)c2[nH]c(SCCN3C(=O)c4ccccc4C3=O)nc2n(C)c1=O	nt	nt	nt	20.6	40.6*	nt
CCN(CC)C(=O)c1ccccc1NC(=O)c1ccccc1	nt	10.7	7.2	20.2	4.9	2.1
O=C(C[n+]1ccc2ccccc2c1)c1ccccc1	nt	4.3	-8.4	2.0	7.2	nt
CCOC(=O)C1C(=O)C=C(c2cccc(NS(C)(=O)=O)c2)CC1c1cccs1 (configuration not stated)	nt	nt	nt	-6.8	6.3	nt
SMILES	NPY Y2 blocker	NPY2 pot ag	NPY-Y1 PAM-ag	EP2 mod	PGE2 EP2 inh	NPY Y1 blocker
CCC(C)(C(=O)NC1CCCCC1)N(Cc1ccco1)C(=O)c1cnccn1 (configuration not stated)	8.4	-17.2	-14.6	25.6	4.4	10.7
Cc1cccc(C)c1NC(=O)C(C)Sc1nnc2c3c(C)c(C)sc3ncn12 (configuration not stated)	nt	nt	nt	-51.4	4.9	nt
Cc1nc(NS(=O)(=O)c2cccs2)c2c3c(sc2n1)CCC3	-0.6	13.0	1.2	24.9	10.0	-4.8
Cc1cc2c(c(SCC(=O)N(C)c3ccccc3)n1)C(=O)OC2	4.1	8.0	9.7	-2.3	19.1	3.7
CCn1c(SCC(=O)Nc2cccc(C)c2)nnc1-c1cccs1	nt	nt	nt	-26.0	9.7	nt
CCOC(=O)Nc1cccc(Nc2ccccc2)c1	0.6	15.8	28.9	61.5*	5.7	0.5
CCN(c1cccc2ccccc12)S(=O)(=O)c1ccc(Cl)nc1	nt	-5.1	-5.4	64.8*	3.3	nt
NC(=O)c1sc2nc3c(c(-c4ccco4)c2c1N)CCCC3	nt	-3.4	14.9	21.6	6.0	nt
Cc1cc2cccc(C)c2nc1SCC(=O)c1ccccc1	nt	nt	nt	68.7*	23.9	nt
O=C(CCN1CCCCCC1)c1ccccc1	1.7	-0.2	7.1	-6.9	52.3*	4.7
Cc1ccc(Nc2nc(CSc3nnc(-c4cccs4)o3)cs2)cc1	8.2	-19.0	-22.9	-34.0	14.1	11.3
C[N+]1(CCC(=O)c2ccco2)CC2CCC(CC2)C1 (configuration not stated)	nt	nt	nt	15.1	45.2*	nt
CCOc1ccccc1-n1c(SCC(=O)N2CCOCC2)nnc1-c1ccoc1C	nt	nt	nt	-29.3	5.2	nt
CCN(CC)c1ccc(/C=c2/sc3nnc(-c4ccccc4C)n3c2=O)cc1	-0.1	11.8	-11.2	11.5	48.1*	-3.5
Cc1cccc(CCNS(=O)(=O)c2ccc(S(=O)(=O)N3CCC(C)CC3)cc2)c1	0.6	-3.0	3.3	-8.6	11.7	22.0*
CCOC(=O)c1c(NC(=O)COC)sc2c1CCC2	nt	nt	nt	83.0*	3.8	nt
Cc1cc(C)c(NC(=O)/C(=C/c2ccccc2)c2ccccc2)c(C)c1	8.5	-12.8	6.8	61.9*	2.8	12.6
Cc1ccccc1NC(=O)COC(=O)c1ccc(S(C)(=O)=O)c([N+](=O)[O-])c1	nt	21.8	18.5	-38.0	9.4	-5.2
CCCOc1ccc(C2C3=C(CCCC3=O)NC3=C2C(=O)CCC3)cc1Cl	nt	nt	nt	6.8	7.2	nt
O=C1NC(c2ccccc2OC(F)F)Oc2ccccc21 (configuration not stated)	nt	56.5*	46.1*	24.4	3.1	-5.6
O=C(Nc1cccc(Cl)c1)OCc1cn(-c2ccccc2)nn1	nt	-17.5	-10.6	-73.0	4.9	21.3*
Cc1ccc(NC(=O)c2cc(N3C(=O)C=CC3=O)ccc2N2CCOCC2)cc1Cl	4.2	12.0	27.5	-59.3	94.1*	-1.9
CCOc1cc(C2CC(=O)Nc3cc(C)c(C)cc32)ccc1O (configuration not stated)	0.8	-2.8	-31.6	63.6*	6.2	3.2
CCOC(=O)CSc1nc2c(sc(=S)n2Cc2ccco2)c(=O)n1-c1ccccc1	36.3*	-37.8	-49.7	33.5	5.8	60.5*
Cc1ccc(-n2c(SCC(=O)O)nc3ccccc3c2=O)c(C)c1	nt	nt	nt	4.2	6.9	nt
